DAGLB inhibitor = diacylglycerol lipase beta (human) inhibition; Q8NCG7; HEK293T DAGLB membrane lysate, EnzChek fluorogenic substrate; inhibition, % at 5.17 µM; actives 0.059% (n = 340,000); in the data active = inhibition above about 34%;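 note: 0% = enzyme with vehicle and 100% = wells lacking enzyme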
NR2E3 ag-1 = NR2E3 (human) agonism; GST-NR2E3/biotin-RetCOR TR-FRET, 1536-well; inhibition of corepressor binding, % at 4.78 µM; actives 0.12% (n = 320,000);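 active = percent inhibition above the cutoff of mean plus 3 SD of all tested compounds, set per screening campaign, cut at about 20% in these data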;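 note: 0% = DMSO wells and 100% = biotin wells as full block of FRET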
Target sequence (Q9Y5X4 whole entry, looked up): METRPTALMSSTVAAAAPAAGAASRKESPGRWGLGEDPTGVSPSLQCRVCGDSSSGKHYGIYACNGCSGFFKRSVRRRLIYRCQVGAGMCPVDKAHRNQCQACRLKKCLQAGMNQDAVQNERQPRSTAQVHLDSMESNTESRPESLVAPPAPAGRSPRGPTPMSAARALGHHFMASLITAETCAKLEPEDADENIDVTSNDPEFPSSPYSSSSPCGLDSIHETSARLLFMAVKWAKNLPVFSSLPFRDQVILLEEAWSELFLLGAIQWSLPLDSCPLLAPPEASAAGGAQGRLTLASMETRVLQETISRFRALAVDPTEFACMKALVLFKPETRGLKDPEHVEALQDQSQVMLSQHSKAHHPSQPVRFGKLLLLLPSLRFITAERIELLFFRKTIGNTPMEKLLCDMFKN
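System: GST-tagged NR2E3 plus biotinylated RetCOR corepressor; Buffer or medium: pH 7.5 Tris-based buffer; Probe or stimulus: RetCOR corepressor, biotinylated, 7 nM; Doses: compound at 4.8 µM, single dose; Schedule: 5 h incubation at 4 °C; Technique: time-resolved FRET; Evaluation: percent inhibition of TR-FRET ratio; Replication: one well per compound, singlicate testing.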
Vif inh = blocks HIV Vif function. HEK293T cells, Vif self-association by quenched fluorescence, imaging, 24 h. inhibition, % at 7.49 µM. AID 602346. actives 0.35% (n = 340,000); in the data active = inhibition above about 50%, passing the limit was not always enough
NR2E3 ag-2 = human photoreceptor-specific nuclear receptor agonism; CHO-S Gal4-NCOR/VP16-NR2E3 two-hybrid, luciferase; inhibition of corepressor binding, % at 3.98 µM; actives 0.35% (n = 360,000); AID 602229;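 active = inhibition above the mean of all tested compounds plus 3 SD, cut at about 70% in these data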;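 note: 0% = DMSO with NR2E3 transfected cells and 100% = cells lacking NR2E3 construct; higher means lower luciferase signal from less NR2E3 corepressor binding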
core dimer inh = HCV core protein dimerization inhibition. inhibition, % at 5 µM. actives 0.33% (n = 300,000). TR-FRET GST/Flag-core106 dimerization, 1536-well;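 active = inhibition above the mean of all tested compounds plus 3 SD, set per screening campaign, cut at about 45% in these data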
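Assay system – GST-tagged and Flag-tagged HCV core protein residues 1-106 · Quantity – core106 proteins, GST 13.5 nM and Flag 17 nM · Benchmarks – unlabelled core106 and no-GST-core106 wells · Read-out basis – percent inhibition of core106 dimerization signal · Detection – time-resolved FRET, ex 340 nm, em 617 and 671 nm · Schedule – 4 h at 22.5 °C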
MT1-MMP act inh = inhibitors of human MT1-MMP activation. GFP/RFP ratio change, % at 20 µM. P50281. HT1080 RFP-PRO-GFP cells, GFP/RFP ratio fluorescence, overnight; percent of plate control window, DMSO zero. AID 651647. actives 0.061% (n = 360,000);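 active = GFP/RFP ratio change of at least 30% with cell ATP level not reduced by more than half and red fluorescence within 50% of control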
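Material: RFP-PRO-GFP reporter HT1080 cells. Dosing: single-point 20 µM compound, 1% DMSO. Controls: DMSO and RFP-L50D-GFP cell wells. Timing: cells overnight before dosing, compound overnight, 37 °C, 5% CO2. Measure: GFP/RFP fluorescence ratio.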
* marks the source's active call; other numbers are inactive results; x = no result given. Most compounds without a hit are left out; they make up all but 1.1% or so of the library.

SMILES	DAGLB inhibitor	NR2E3 ag-1	Vif inh	NR2E3 ag-2	core dimer inh	MT1-MMP act inh
COC(=O)[C@@]1(Cc2ccc(OC)cc2)[C@H]2c3cc(C(=O)N4CCCC4)n(Cc4ccccc4)c3C[C@H]2CN1C(=O)c1ccccc1	x	x	x	-21	x	-21
Cc1cc(=O)c2cccc(Br)c2[nH]1	3	0	-1	5	-4	-6
O=C(NCCc1ccc(F)cc1)c1ccc2c(=O)n3c(nc2c1)CCC3	-1	-7	x	-57	-2	x
Cc1cc(N2CCN(S(=O)(=O)c3ccc(Cl)c(Cl)c3)CC2)c2ccccc2n1	-3	2	86*	10	7	1
COc1ccc2oc3cc(NCCN(C)C)ccc3c(=O)c2c1	x	x	x	-145	x	5
COc1cc([N+](=O)[O-])ccc1-c1ccc(/C=N\n2cnnc2)o1	-1	x	177*	8	x	-14
c1nc(SSc2ncnc3nc[nH]c23)c2[nH]cnc2n1	-2	x	15	8	x	26
O=C(CCc1ccccc1)Nc1ccccc1	-1	-4	55*	25	6	5
Cc1cc(C)c2nc(NNC(=O)c3ccc(S(=O)(=O)N4CCc5ccccc5C4)cc3)sc2c1	1	0	-5	-46	52*	8
C=C[C@@]1(C)CC(=O)[C@]2(O)[C@@]3(C)[C@@H](O)CCC(C)(C)[C@@H]3[C@H](OC(C)=O)[C@H](O)[C@@]2(C)O1	0	-2	82*	21	0	3
COc1ccc(NC(=O)CCn2c(=S)[nH]c3ccccc3c2=O)cc1Cl	-4	x	57*	-10	x	5
Cc1nc2ccccn2c1CN(C)C(=O)C1CCC(=O)N(CCc2cccc(F)c2)C1 (stereo unspecified)	-1	1	8	-12	-4	3
Cc1nnc2ccc(-c3ccc(NC(=O)Cc4cccs4)cc3)nn12	5	-2	17	3	56*	5
CC1=Nc2nc(N3CCCCC3)c(C#N)c3c4c(nc(c23)N1)N(c1ccc(C(C)C)cc1)C(=O)C4	10	7	-1	2	46*	-9
Cc1cc(NC(=O)Nc2ccc(F)c(Cl)c2)no1	-1	-3	-15	-14	-1	2
CCn1nc([N+](=O)[O-])c(C(C#N)c2nc3ccccc3n2C)c(Cl)c1=O (stereo unspecified)	30	0	-4	-18	-12	14
Nc1cccc2cccc([N+](=O)[O-])c12	3	x	5	4	x	-78
O=c1c2ccccc2nnn1CSc1nnc(Nc2ccccc2)s1	-2	2	51*	-12	5	5
CCOc1ccc(N2C=Nc3ccc(OCC)cc3C2)cc1	-2	1	5	-24	0	4
C=C(C)CSc1nc2ncc(Cl)cc2[nH]1	-1	2	69*	-22	-3	0
Cc1cc(-c2ccc(N=Nc3c(S(=O)(=O)O)cc4cc(S(=O)(=O)O)cc(N)c4c3O)c(C)c2)ccc1N=Nc1c(S(=O)(=O)O)cc2cc(S(=O)(=O)O)cc(N)c2c1O	x	-183	x	x	-466	x
C[C@@H]1CC[C@]2(C(=O)O)CC[C@]3(C)C(=CCC4[C@]56CC[C@@](O)(OC5)C(C)(C)C6CC[C@]43C)C2[C@H]1C (stereo partly specified)	11	-3	-50	94*	13	6
Cn1nnnc1Sc1ncnc2scc(-c3ccc(Cl)cc3)c12	0	1	149*	16	x	-3
Cc1ccccc1NC(=O)/C=C/c1ccc([N+](=O)[O-])s1	-1	0	x	85*	-5	-162
CSc1n[nH]c(NC2=CC(=O)CCC2)n1	2	4	59*	11	-2	-2
SMILES	DAGLB inhibitor	NR2E3 ag-1	Vif inh	NR2E3 ag-2	core dimer inh	MT1-MMP act inh
COc1ccc(-c2nnc(SCc3nc4ccccc4c(=O)[nH]3)o2)cc1	-3	-1	52*	-15	0	3
COc1ccc(Cl)cc1C(=O)Nc1cccnc1	-2	1	53*	-18	3	-1
Cc1nn(CCCC(=O)N2CCc3ccccc3C2)c(=O)c2cc3sccc3n12	-3	0	85*	5	7	3
CCN(CCc1ccccc1)c1ccc2c(c1)C1CC2CCN1Cc1ccccc1 (stereo unspecified)	-10	x	x	-3	x	-3
Cn1cccc1C(=O)NCc1ccc(S(N)(=O)=O)cc1	0	-4	-2	-31	6	5
Cc1cc2c(N=O)c(NO)ccc2[nH]1	4	-6	54*	18	-34	-7
CC(C)(C)C1CCC2(CC1)C(C#N)=C(SCC(=O)Nc1ccccc1)NC(=O)C2C#N (stereo unspecified)	0	-5	-5	100*	20	-6
COc1cc2c(cc1OC)/C(=C/C(=O)c1ccc(OC)c([N+](=O)[O-])c1)NCC2	-1	x	53*	-8	x	4
COc1ccc(NS(=O)(=O)c2cccc(NC(=O)c3ccc(S(=O)(=O)N4CCCCCC4)cc3)c2)cc1	0	2	-15	83*	22	0
COc1ccc(C)cc1S(=O)(=O)Nc1cc2c3c(c1)CCN3C(=O)CC2	4	3	-3	-8	-1	8
O=C1NC(=S)SC1=Cc1ccccn1	x	x	x	-24	x	0
O=c1cc(O)c2sc3nc(C(F)(F)F)c4c(c3c2[nH]1)CCCCC4	1	-27	-5	0	8	-1
CC(C)c1cn(CC[C@@H]2CC[C@@H](NC(=O)C3CCCCC3)[C@@H](CO)O2)nn1	x	x	x	x	x	-1
Cc1nnc(NC(=O)COc2ccc3c(C)cc(=O)oc3c2)s1	4	-1	3	-3	79*	1
COc1ccc(S(=O)(=O)N2CCOCC2)cc1NC(=O)c1cccc(-n2cccc2)c1	0	0	x	3	65*	1
COc1ccc(NC(=O)Cn2ncc(Cl)c(Cl)c2=O)cc1S(=O)(=O)N1CCOCC1	-1	0	59*	-8	50*	-6
O=C(Nc1cccc(S(=O)(=O)NC2=NCCC2)c1)c1cc(-c2ccco2)nc2ccccc12	2	1	-4	-7	76*	-2
COc1ccc(CCn2c(=N)c(C(=O)NCc3ccco3)cc3c(=O)n4ccccc4nc32)cc1OC	2	x	0	-50	x	-3
O=S(=O)(Nc1cccc(Cl)c1)c1ccc(-n2cccn2)cc1	1	3	x	-1	-22	3
CCCCn1cnc2c(c(CC#N)nn2-c2ccccc2)c1=N	0	x	0	-2	x	8
CC(SC1=NCCN1S(=O)(=O)c1ccccc1)c1ccccc1 (stereo unspecified)	-5	-1	1	-22	3	-3
O=C1C(=Cc2cccn2-c2ccccc2)C(=O)c2ccccc21	-2	1	11	-4	-1	-124
CCC(C)c1ccccc1NC(=O)COC(=O)C1=COCCO1 (stereo unspecified)	2	1	0	-3	-3	1
O=C(Nc1ccccc1)C1=C[C@H](C2CCCCC2)C[C@H](OCCCCO)O1	0	0	25	-32	-9	0
